Reference: ChEMBL document CHEMBL1150818, “Antimalarial, antiviral, and antitoxoplasmosis norsesterterpene peroxide acids from the Red Sea sponge Diacarnus erythraeanus” (J Nat Prod, 2001)
≈ marks a conversion by molar mass, not a printed value.

How the values were obtained:
Plasmodium falciparum [1] = experiment: Antimalarial activity against Plasmodium falciparum D6; format: functional, organism-based
[2] = Selectivity index, ratio of IC50 for african green monkey (Cercopithecus aethiops) Vero cells to IC50 for Plasmodium falciparum D6; format: toxicity, cell-based; details: read-out: Ratio IC50
Plasmodium falciparum [3] = experiment: Antimalarial activity against Plasmodium falciparum W2; format: functional, organism-based
[4] = Selectivity index, ratio of IC50 for african green monkey (Cercopithecus aethiops) Vero cells to IC50 for Plasmodium falciparum W2; format: toxicity, cell-based; details: read-out: Ratio IC50
Human alphaherpesvirus 1 = experiment: Antiviral activity against HSV1 infected african green monkey Vero cells assessed as inhibition of viral-induced cytopathic effect; format: functional; details: Human alphaherpesvirus 1, Vero; read-out: ED50 (the source's name)
In short: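 Simplified plaque reduction assay: serial dilutions of test compounds with herpes simplex type 1 virus in Vero African green monkey kidney cell cultures in 96-well trays.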

Vero = experiment: Cytotoxicity against african green monkey Vero cells; format: cell-based; details: Chlorocebus sabaeus
In short: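 Cytotoxicity taken from the same HSV-1 plaque cultures: concentration causing half-maximal loss of uninfected Vero cells from the monolayer surrounding plaques.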

HFF [5] = experiment: Toxicity against HFF cells at 0.010 uM after 24 hrs by MTT assay relative to control; format: cell-based; details: human, 0.01 µM
In short: (§1)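 Host-cell toxicity for HFF and L929 cells determined by MTT cell proliferation assay; expressed as percent of control.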

HFF [6] = experiment: Toxicity against HFF cells at 0.10 uM after 24 hrs by MTT assay relative to control; format: cell-based; details: human, 0.1 µM; in short: as §1
HFF [7] = experiment: Toxicity against HFF cells at 1 uM after 24 hrs by MTT assay relative to control; format: cell-based; details: human; in short: as §1
HFF [8] = experiment: Toxicity against HFF cells at 10 uM after 24 hrs by MTT assay relative to control; format: cell-based; details: human; in short: as §1
HFF [9] = experiment: Toxicity against HFF cells at 0.010 uM after 48 hrs by MTT assay relative to control; format: cell-based; details: human, 0.01 µM; in short: as §1
HFF [10] = experiment: Toxicity against HFF cells at 0.10 uM after 48 hrs by MTT assay relative to control; format: cell-based; details: human, 0.1 µM; in short: as §1
HFF [11] = experiment: Toxicity against HFF cells at 1 uM after 48 hrs by MTT assay relative to control; format: cell-based; details: human; in short: as §1
HFF [12] = experiment: Toxicity against HFF cells at 10 uM after 48 hrs by MTT assay relative to control; format: cell-based; details: human; in short: as §1
Toxoplasma gondii [13] = experiment: Antiparasitic activity against Toxoplasma gondii infected in HFF cells at 0.01 uM after 24 hrs by [3H]uracil incorporation assay relative to control; format: functional
Toxoplasma gondii [14] = experiment: Antiparasitic activity against Toxoplasma gondii infected in HFF cells at 0.1 uM after 24 hrs by [3H]uracil incorporation assay relative to control; format: functional
Toxoplasma gondii [15] = experiment: Antiparasitic activity against Toxoplasma gondii infected in HFF cells at 1 uM after 24 hrs by [3H]uracil incorporation assay relative to control; format: functional
Toxoplasma gondii [16] = experiment: Antiparasitic activity against Toxoplasma gondii infected in HFF cells at 10 uM after 24 hrs by [3H]uracil incorporation assay relative to control; format: functional
Toxoplasma gondii [17] = experiment: Antiparasitic activity against Toxoplasma gondii infected in HFF cells at 0.01 uM after 48 hrs by [3H]uracil incorporation assay relative to control; format: functional
Toxoplasma gondii [18] = experiment: Antiparasitic activity against Toxoplasma gondii infected in HFF cells at 0.1 uM after 48 hrs by [3H]uracil incorporation assay relative to control; format: functional
Toxoplasma gondii [19] = experiment: Antiparasitic activity against Toxoplasma gondii infected in HFF cells at 1 uM after 48 hrs by [3H]uracil incorporation assay relative to control; format: functional
Toxoplasma gondii [20] = experiment: Antiparasitic activity against Toxoplasma gondii infected in HFF cells at 10 uM after 48 hrs by [3H]uracil incorporation assay relative to control; format: functional
L929 [21] = experiment: Toxicity against mouse L929 cells at 0.010 uM after 24 hrs by MTT assay relative to control; format: cell-based; details: l929, 24 h, 0.01 µM; in short: as §1
L929 [22] = experiment: Toxicity against mouse L929 cells at 0.10 uM after 24 hrs by MTT assay relative to control; format: cell-based; details: l929, 24 h, 0.1 µM; in short: as §1
L929 [23] = experiment: Toxicity against mouse L929 cells at 1 uM after 24 hrs by MTT assay relative to control; format: cell-based; details: l929, 24 h; in short: as §1
L929 [24] = experiment: Toxicity against mouse L929 cells at 10 uM after 24 hrs by MTT assay relative to control; format: cell-based; details: l929, 24 h; in short: as §1
L929 [25] = experiment: Toxicity against mouse L929 cells at 0.010 uM after 48 hrs by MTT assay relative to control; format: cell-based; details: l929, 48 h, 0.01 µM; in short: as §1
L929 [26] = experiment: Toxicity against mouse L929 cells at 0.10 uM after 48 hrs by MTT assay relative to control; format: cell-based; details: l929, 48 h, 0.1 µM; in short: as §1
L929 [27] = experiment: Toxicity against mouse L929 cells at 1 uM after 48 hrs by MTT assay relative to control; format: cell-based; details: l929, 48 h; in short: as §1
L929 [28] = experiment: Toxicity against mouse L929 cells at 10 uM after 48 hrs by MTT assay relative to control; format: cell-based; details: l929, 48 h; in short: as §1
Toxoplasma gondii [29] = experiment: Antiparasitic activity against Toxoplasma gondii infected in mouse L929 cells at 0.01 uM after 24 hrs by [3H]uracil incorporation assay relative to control; format: functional
Toxoplasma gondii [30] = experiment: Antiparasitic activity against Toxoplasma gondii infected in mouse L929 cells at 0.1 uM after 24 hrs by [3H]uracil incorporation assay relative to control; format: functional
Toxoplasma gondii [31] = experiment: Antiparasitic activity against Toxoplasma gondii infected in mouse L929 cells at 1 uM after 24 hrs by [3H]uracil incorporation assay relative to control; format: functional
Toxoplasma gondii [32] = experiment: Antiparasitic activity against Toxoplasma gondii infected in mouse L929 cells at 10 uM after 24 hrs by [3H]uracil incorporation assay relative to control; format: functional
Toxoplasma gondii [33] = experiment: Antiparasitic activity against Toxoplasma gondii infected in mouse L929 cells at 0.01 uM after 48 hrs by [3H]uracil incorporation assay relative to control; format: functional
Toxoplasma gondii [34] = experiment: Antiparasitic activity against Toxoplasma gondii infected in mouse L929 cells at 0.1 uM after 48 hrs by [3H]uracil incorporation assay relative to control; format: functional
Toxoplasma gondii [35] = experiment: Antiparasitic activity against Toxoplasma gondii infected in mouse L929 cells at 1 uM after 48 hrs by [3H]uracil incorporation assay relative to control; format: functional
Toxoplasma gondii [36] = experiment: Antiparasitic activity against Toxoplasma gondii infected in mouse L929 cells at 10 uM after 48 hrs by [3H]uracil incorporation assay relative to control; format: functional
Plasmodium falciparum [37] = experiment: Antimalarial activity against Plasmodium falciparum D6 at 80 ug/mL; format: functional, organism-based
Plasmodium falciparum [38] = experiment: Antimalarial activity against Plasmodium falciparum W2 at 80 ug/mL; format: functional, organism-based

Row | Compound | IC50 (Plasmodium falciparum [1]) [µg/mL] | selectivity ratio [2] | IC50 (Plasmodium falciparum [3]) [µg/mL] | selectivity ratio [4] | EC50 (Human alphaherpesvirus 1) [µg/mL] | IC50 (Vero) [µg/mL] | Activity (HFF [5]) [%] | Activity (HFF [6]) [%] | Activity (HFF [7]) [%] | Activity (HFF [8]) [%] | Activity (HFF [9]) [%] | Activity (HFF [10]) [%] | Activity (HFF [11]) [%] | Activity (HFF [12]) [%] | Activity (Toxoplasma gondii [13]) [%] | Activity (Toxoplasma gondii [14]) [%] | Activity (Toxoplasma gondii [15]) [%] | Activity (Toxoplasma gondii [16]) [%] | Activity (Toxoplasma gondii [17]) [%] | Activity (Toxoplasma gondii [18]) [%] | also measured
1 | CC1=C(CC/C(C)=C/CC[C@@]2(C)CC[C@@H]([C@@H](C)C(=O)O)OO2)C(C)(C)CCC1 [MUQUBILIN] | 2.9 (≈ 7.39 µM) | > 1.6 | > 4.76 | > 1 | 7.5 (≈ 19.1 µM) | 30 (≈ 76.4 µM) | 0 | 7.15 | 86.15 | 85.85 | 0 | 0.94 | 85.93 | 84.73 | 3.16 | 84 | 86.18 | 91.72 | 0 | 62.88 | Activity (Toxoplasma gondii [19]): 87.94%; Activity (Toxoplasma gondii [20]): 100%; Activity (L929 [21]): 0%; Activity (L929 [22]): 0%; Activity (L929 [23]): 66.3%; Activity (L929 [24]): 93%; Activity (L929 [25]): 0%; Activity (L929 [26]): 0%; Activity (L929 [27]): 83.36%; Activity (L929 [28]): 94.9%; Activity (Toxoplasma gondii [29]): 33.85%; Activity (Toxoplasma gondii [30]): 58.35%; Activity (Toxoplasma gondii [31]): 84.03%; Activity (Toxoplasma gondii [32]): 87.84%; Activity (Toxoplasma gondii [33]): 0%; Activity (Toxoplasma gondii [34]): 46.3%; Activity (Toxoplasma gondii [35]): 96.77%; Activity (Toxoplasma gondii [36]): 100%
2 | C=C1CCC[C@@H]2[C@@H](CC[C@@]3(C)CC[C@H]([C@H](C)C(=O)O)OO3)[C@H](C)CC[C@@]12C [SIGMOSCEPTRELLIN B] | 1.2 (≈ 3.17 µM) | > 2.7 | 3.4 (≈ 8.98 µM) | > 1 |  | 2.5 (≈ 6.6 µM) | 0 | 0 | 86.81 | 87.41 | 0 | 5.56 | 64.37 | 94.65 | 0 | 84.72 | 96.49 | 94.91 | 37.57 | 98.32 | Activity (Toxoplasma gondii [19]): 100%; Activity (Toxoplasma gondii [20]): 100%; Activity (L929 [21]): 0%; Activity (L929 [22]): 0%; Activity (L929 [23]): 60.48%; Activity (L929 [24]): 92.96%; Activity (L929 [25]): 0%; Activity (L929 [26]): 0%; Activity (L929 [27]): 91.21%; Activity (L929 [28]): 91.05%; Activity (Toxoplasma gondii [29]): 0%; Activity (Toxoplasma gondii [30]): 18.61%; Activity (Toxoplasma gondii [31]): 91.88%; Activity (Toxoplasma gondii [32]): 96.62%; Activity (Toxoplasma gondii [33]): 24.15%; Activity (Toxoplasma gondii [34]): 35.17%; Activity (Toxoplasma gondii [35]): 98.82%; Activity (Toxoplasma gondii [36]): 100%
3 | C=C1CCC[C@H]2[C@](C)(CC[C@]3(C)CC[C@H]([C@@H](C)C(=O)O)OO3)[C@@H](C)CC[C@]12C [SIGMOSCEPTRELLIN A] | 0.47 (≈ 1.2 µM) |  | 0.42 (≈ 1.07 µM) |  |  |  |  |  |  |  |  |  |  |  |  |  |  |  |  |  | 
4 | CC(=O)CCCC(C)(C)C(=O)CC/C(C)=C/CC[C@@]1(C)CC[C@H]([C@H](C)C(=O)O)OO1 [AIKUPIKOXIDE A] |  |  |  |  | 30 (≈ 70.7 µM) | 60 (≈ 141 µM) |  |  |  |  |  |  |  |  |  |  |  |  |  |  | IC50 (Plasmodium falciparum [37]): Not Active; IC50 (Plasmodium falciparum [38]): Not Active
